Measurements reported in ChEMBL document CHEMBL4118285, “Synthesis and antibacterial activity of novel ketolides with 11,12-quinoylalkyl side chains” (2018).
Values after ≈ are worked out from the molar mass of the structure shown.

Assays:
Format in all cases: functional
Haemophilus influenzae [1] = assay: Antibacterial activity against azithromycin-sensitive Haemophilus influenzae 11P042 by broth microdilution method
In short: (§1)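 MICs were determined by broth microdilution following CLSI recommendations, with clarithromycin and telithromycin run as reference antibiotics.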

Staphylococcus aureus [2] = assay: Antibacterial activity against methicillin-resistant Staphylococcus aureus 11B117 by broth microdilution method
In short: (§2)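 MIC values were determined by broth microdilution following Clinical and Laboratory Standards Institute (CLSI) recommendations.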

Staphylococcus aureus [3] = assay: Antibacterial activity against methicillin-sensitive Staphylococcus aureus 11B122 by broth microdilution method; in short: as §1
[4] = test system: Staphylococcus epidermidis; assay: Antibacterial activity against methicillin-resistant Staphylococcus epidermidis 11C176 by broth microdilution method; in short: as §2
Haemophilus influenzae [5] = assay: Antibacterial activity against azithromycin-resistant Haemophilus influenzae 11Q373 by broth microdilution method; in short: as §2
[6] = test system: Staphylococcus epidermidis; assay: Antibacterial activity against methicillin-sensitive Staphylococcus epidermidis 11X315 by broth microdilution method; in short: as §2
Streptococcus pyogenes [7] = assay: Antibacterial activity against erythromycin-sensitive Streptococcus pyogenes 11L264 by broth microdilution method; in short: as §1
Streptococcus pneumoniae [8] = assay: Antibacterial activity against erythromycin-resistant Streptococcus pneumoniae 11 J011 by broth microdilution method; in short: as §2
Streptococcus pneumoniae [9] = assay: Antibacterial activity against erythromycin-sensitive Streptococcus pneumoniae 11G364 by broth microdilution method; in short: as §1
Streptococcus pyogenes [10] = assay: Antibacterial activity against erythromycin-resistant Streptococcus pyogenes 11 N369 by broth microdilution method; in short: as §2
[11] = test system: Staphylococcus epidermidis; assay: Antibacterial activity against methicillin-sensitive Staphylococcus epidermidis ATCC 12228 by broth microdilution method; in short: as §1
Staphylococcus aureus [12] = assay: Antibacterial activity against methicillin-resistant Staphylococcus aureus ATCC 33591 by broth microdilution method; in short: as §2
[13] = test system: Staphylococcus epidermidis; assay: Antibacterial activity against methicillin-resistant Staphylococcus epidermidis 13-3 by broth microdilution method; in short: as §2
Streptococcus pyogenes [14] = assay: Antibacterial activity against methicillin-resistant Streptococcus pyogenes 12-1 by broth microdilution method; in short: as §2
Klebsiella pneumoniae = assay: Antibacterial activity against extended spectrum beta-lactamases producing Klebsiella pneumoniae ATCC 700603 by broth microdilution method; in short: as §1
Escherichia coli = assay: Antibacterial activity against extended spectrum beta-lactamases non-producing Escherichia coli ATCC 25922 by broth microdilution method; in short: as §1
Streptococcus pyogenes [15] = assay: Antibacterial activity against […] Streptococcus pyogenes 12-8 by broth microdilution method; in short: as §1
Moraxella catarrhalis [16] = assay: Antibacterial activity against clarithromycin-sensitive Moraxella catarrhalis 12-1 by broth microdilution method; in short: as §1
Staphylococcus aureus [17] = assay: Antibacterial activity against methicillin-sensitive Staphylococcus aureus ATCC 29213 by broth microdilution method; in short: as §1
Moraxella catarrhalis [18] = assay: Antibacterial activity against clarithromycin-resistant Moraxella catarrhalis 12-2 by broth microdilution method; in short: as §2
Pseudomonas aeruginosa = assay: Antibacterial activity against Pseudomonas aeruginosa ATCC 27853 by broth microdilution method; in short: as §1

SMILES	MIC (Haemophilus influenzae [1])	MIC (Staphylococcus aureus [2])	MIC (Staphylococcus aureus [3])	MIC [4]	MIC (Haemophilus influenzae [5])	MIC [6]	MIC (Streptococcus pyogenes [7])	MIC (Streptococcus pneumoniae [8])	MIC (Streptococcus pneumoniae [9])	MIC [11]	MIC (Staphylococcus aureus [12])	MIC [13]	MIC (Streptococcus pyogenes [14])	MIC (Klebsiella pneumoniae)	MIC (Escherichia coli)	MIC (Streptococcus pyogenes [15])	MIC (Moraxella catarrhalis [16])	MIC (Staphylococcus aureus [17])	MIC (Moraxella catarrhalis [18])	MIC (Pseudomonas aeruginosa)	other results
CC[C@H]1OC(=O)[C@H](C)C(=O)[C@H](C)[C@@H](O[C@@H]2O[C@H](C)C[C@H](N(C)C)[C@H]2O)[C@](C)(OC)C[C@@H](C)C(=O)[C@H](C)[C@H]2N(CCCOc3cnc4ccccc4c3)C(=O)O[C@]12C	1 µg/mL (≈ 1.25 µM)	> 64 µg/mL	0.125 µg/mL (≈ 0.157 µM)	0.25 µg/mL (≈ 0.313 µM)	8 µg/mL (≈ 10 µM)	0.062 µg/mL (≈ 0.0777 µM)	0.008 µg/mL (≈ 0.01 µM)	0.062 µg/mL (≈ 0.0777 µM)	≤ 0.004 µg/mL	–	–	–	–	–	–	–	–	–	–	–	MIC (Streptococcus pyogenes [10]): 1 µg/mL (≈ 1.25 µM)
CC[C@H]1OC(=O)[C@H](C)C(=O)[C@H](C)[C@@H](O[C@@H]2O[C@H](C)C[C@H](N(C)C)[C@H]2O)[C@](C)(OC)C[C@@H](C)C(=O)[C@H](C)[C@H]2N(CC/C=C/c3cncc4cc(OC)ccc34)C(=O)O[C@]12C	–	–	–	–	–	–	–	–	–	0.015 µg/mL (≈ 0.0182 µM)	64 µg/mL (≈ 77.7 µM)	64 µg/mL (≈ 77.7 µM)	32 µg/mL (≈ 38.8 µM)	> 256 µg/mL	64 µg/mL (≈ 77.7 µM)	0.015 µg/mL (≈ 0.0182 µM)	0.015 µg/mL (≈ 0.0182 µM)	0.06 µg/mL (≈ 0.0728 µM)	8 µg/mL (≈ 9.71 µM)	64 µg/mL (≈ 77.7 µM)	–
CC[C@H]1OC(=O)[C@H](C)C(=O)[C@H](C)[C@@H](O[C@@H]2O[C@H](C)C[C@H](N(C)C)[C@H]2O)[C@](C)(OC)C[C@@H](C)C(=O)[C@H](C)[C@H]2N(CCCSc3cnc4ccccc4c3)C(=O)O[C@]12C	16 µg/mL (≈ 19.7 µM)	> 64 µg/mL	0.125 µg/mL (≈ 0.154 µM)	0.125 µg/mL (≈ 0.154 µM)	32 µg/mL (≈ 39.3 µM)	0.125 µg/mL (≈ 0.154 µM)	0.016 µg/mL (≈ 0.0197 µM)	0.125 µg/mL (≈ 0.154 µM)	0.008 µg/mL (≈ 0.00983 µM)	–	–	–	–	–	–	–	–	–	–	–	MIC (Streptococcus pyogenes [10]): 0.5 µg/mL (≈ 0.614 µM)
CC[C@H]1OC(=O)[C@H](C)C(=O)[C@H](C)[C@@H](O[C@@H]2O[C@H](C)C[C@H](N(C)C)[C@H]2O)[C@](C)(OC)C[C@@H](C)C(=O)[C@H](C)[C@H]2N(CC/C=C/c3cncc4cc(OCc5ccccc5)ccc34)C(=O)O[C@]12C	–	–	–	–	–	–	–	–	–	1 µg/mL (≈ 1.11 µM)	8 µg/mL (≈ 8.89 µM)	16 µg/mL (≈ 17.8 µM)	8 µg/mL (≈ 8.89 µM)	> 256 µg/mL	> 256 µg/mL	0.25 µg/mL (≈ 0.278 µM)	0.5 µg/mL (≈ 0.555 µM)	1 µg/mL (≈ 1.11 µM)	8 µg/mL (≈ 8.89 µM)	> 256 µg/mL	–
CC[C@H]1OC(=O)[C@H](C)C(=O)[C@H](C)[C@@H](O[C@@H]2O[C@H](C)C[C@H](N(C)C)[C@H]2O)[C@](C)(OC)C[C@@H](C)C(=O)[C@H](C)[C@H]2N(CCCCc3cnc4ccccc4c3)C(=O)O[C@]12C	0.5 µg/mL (≈ 0.628 µM)	64 µg/mL (≈ 80.4 µM)	0.125 µg/mL (≈ 0.157 µM)	0.062 µg/mL (≈ 0.0779 µM)	4 µg/mL (≈ 5.03 µM)	0.062 µg/mL (≈ 0.0779 µM)	0.008 µg/mL (≈ 0.0101 µM)	0.062 µg/mL (≈ 0.0779 µM)	≤ 0.004 µg/mL	–	–	–	–	–	–	–	–	–	–	–	MIC (Streptococcus pyogenes [10]): 0.5 µg/mL (≈ 0.628 µM)
CC[C@H]1OC(=O)[C@H](C)C(=O)[C@H](C)[C@@H](O[C@@H]2O[C@H](C)C[C@H](N(C)C)[C@H]2O)[C@](C)(OC)C[C@@H](C)C(=O)[C@H](C)[C@H]2N(CC/C=C/c3cncc4ccc(OCc5ccccc5)cc34)C(=O)O[C@]12C	–	–	–	–	–	–	–	–	–	1 µg/mL (≈ 1.11 µM)	8 µg/mL (≈ 8.89 µM)	8 µg/mL (≈ 8.89 µM)	8 µg/mL (≈ 8.89 µM)	> 256 µg/mL	> 256 µg/mL	0.125 µg/mL (≈ 0.139 µM)	1 µg/mL (≈ 1.11 µM)	1 µg/mL (≈ 1.11 µM)	4 µg/mL (≈ 4.44 µM)	> 256 µg/mL	–
CC[C@H]1OC(=O)[C@H](C)C(=O)[C@H](C)[C@@H](O[C@@H]2O[C@H](C)C[C@H](N(C)C)[C@H]2O)[C@](C)(OC)C[C@@H](C)C(=O)[C@H](C)[C@H]2N(CC/C=C/c3cncc4ccccc34)C(=O)O[C@]12C	–	–	–	–	–	–	–	–	–	0.03 µg/mL (≈ 0.0378 µM)	64 µg/mL (≈ 80.6 µM)	64 µg/mL (≈ 80.6 µM)	64 µg/mL (≈ 80.6 µM)	64 µg/mL (≈ 80.6 µM)	16 µg/mL (≈ 20.2 µM)	0.015 µg/mL (≈ 0.0189 µM)	0.015 µg/mL (≈ 0.0189 µM)	0.015 µg/mL (≈ 0.0189 µM)	32 µg/mL (≈ 40.3 µM)	32 µg/mL (≈ 40.3 µM)	–
CC[C@H]1OC(=O)[C@H](C)C(=O)[C@H](C)[C@@H](O[C@@H]2O[C@H](C)C[C@H](N(C)C)[C@H]2O)[C@](C)(OC)C[C@@H](C)C(=O)[C@H](C)[C@H]2N(CCCOc3ccc4cccnc4c3)C(=O)O[C@]12C	–	–	–	–	–	–	–	–	–	0.03 µg/mL (≈ 0.0376 µM)	256 µg/mL (≈ 321 µM)	> 256 µg/mL	> 256 µg/mL	128 µg/mL (≈ 160 µM)	16 µg/mL (≈ 20.1 µM)	0.015 µg/mL (≈ 0.0188 µM)	0.015 µg/mL (≈ 0.0188 µM)	0.015 µg/mL (≈ 0.0188 µM)	64 µg/mL (≈ 80.2 µM)	32 µg/mL (≈ 40.1 µM)	–
